Source: ChEMBL document CHEMBL3407339, “A novel series of thiazolyl-pyrazoline derivatives: synthesis and evaluation of antifungal activity, cytotoxicity and genotoxicity” (Eur J Med Chem, 2015)
In brackets after ≈: the same amount, converted by molar mass.

Legend:
Aspergillus niger = test: Antifungal activity against Aspergillus niger ATCC 1094 after 72 hrs by broth microdilution assay; format: functional; conditions: ATCC 1094, 72 h
How it was run: (§1)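 Compounds dissolved in DMSO, diluted in sterile distilled water from 4 to 0.0039 mg/mL. Molds grown on PDA at 25 °C for 5 days, suspended in double-strength PDB at 10⁵ spores/mL. Incubated at 25 °C for 72 h; mycelial growth read under stereo microscope. MIC = lowest concentration inhibiting visible growth. Ketoconazole reference.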

Salmonella typhimurium [1] = test: Mutagenicity in Salmonella typhimurium TA98 at 5 mg/ml after 48 hrs by AMES MPF assay in presence of Sprague-Dawley rat liver microsomal S9 fraction relative to baseline; format: toxicity, organism-based; conditions: salmonella enterica subsp. enterica serovar typhimurium
How it was run: (§2)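 Ames MPF fluctuation test with TA98/TA100. Overnight cultures (37 °C, 14–16 h) mixed with exposure medium; ±Aroclor-1254-induced rat liver S9 (final 4.5% v/v). Compounds in DMSO, 0.156–5 mg/mL. 90 min exposure at 37 °C, then indicator medium; 48 wells per concentration, 48 h at 37 °C, in triplicate. Yellow wells counted; fold induction over baseline (mean + 1 SD of zero-dose control).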

Candida parapsilosis = test: Antifungal activity against Candida parapsilosis NRLL Y 12696 after 48 hrs by broth microdilution assay; format: functional; conditions: Lodderomyces parapsilosis, NRLL Y 12696, 48 h
How it was run: (§3)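 Broth microdilution of DMSO stocks serially diluted in sterile water (4 to 0.0039 mg/mL). Yeasts grown on SDA at 37 °C for 24 h, suspended in double-strength PDB at 10⁵ spores/mL. Incubated at 37 °C for 48 h, then sprayed with 0.5% aqueous TTC. MIC = lowest concentration inhibiting visible growth. Ketoconazole reference.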

Salmonella typhimurium [2] = test: Mutagenicity in Salmonella typhimurium TA100 at 0.3125 mg/ml after 48 hrs by AMES MPF assay in presence of Sprague-Dawley rat liver microsomal S9 fraction relative to baseline; format: toxicity, organism-based; conditions: salmonella enterica subsp. enterica serovar typhimurium; how it was run: as §2
Salmonella typhimurium [3] = test: Mutagenicity in Salmonella typhimurium TA100 at 0.625 mg/ml after 48 hrs by AMES MPF assay in presence of Sprague-Dawley rat liver microsomal S9 fraction relative to baseline; format: toxicity, organism-based; conditions: salmonella enterica subsp. enterica serovar typhimurium; how it was run: as §2
Salmonella typhimurium [4] = test: Mutagenicity in Salmonella typhimurium TA100 at 0.625 mg/ml after 48 hrs by AMES MPF assay in absence of Sprague-Dawley rat liver microsomal S9 fraction relative to baseline; format: toxicity, organism-based; conditions: salmonella enterica subsp. enterica serovar typhimurium; how it was run: as §2
Salmonella typhimurium [5] = test: Mutagenicity in Salmonella typhimurium TA98 at 0.625 mg/ml after 48 hrs by AMES MPF assay in absence of Sprague-Dawley rat liver microsomal S9 fraction relative to baseline; format: toxicity, organism-based; conditions: salmonella enterica subsp. enterica serovar typhimurium; how it was run: as §2
Salmonella typhimurium [6] = test: Mutagenicity in Salmonella typhimurium TA100 at 0.3125 mg/ml after 48 hrs by AMES MPF assay in absence of Sprague-Dawley rat liver microsomal S9 fraction relative to baseline; format: toxicity, organism-based; conditions: salmonella enterica subsp. enterica serovar typhimurium; how it was run: as §2
Salmonella typhimurium [7] = test: Mutagenicity in Salmonella typhimurium TA98 at 1.25 mg/ml after 48 hrs by AMES MPF assay in absence of Sprague-Dawley rat liver microsomal S9 fraction relative to baseline; format: toxicity, organism-based; conditions: salmonella enterica subsp. enterica serovar typhimurium; how it was run: as §2
Salmonella typhimurium [8] = test: Mutagenicity in Salmonella typhimurium TA98 at 2.5 mg/ml after 48 hrs by AMES MPF assay in presence of Sprague-Dawley rat liver microsomal S9 fraction relative to baseline; format: toxicity, organism-based; conditions: salmonella enterica subsp. enterica serovar typhimurium; how it was run: as §2
Salmonella typhimurium [9] = test: Mutagenicity in Salmonella typhimurium TA98 at 1.25 mg/ml after 48 hrs by AMES MPF assay in presence of Sprague-Dawley rat liver microsomal S9 fraction relative to baseline; format: toxicity, organism-based; conditions: salmonella enterica subsp. enterica serovar typhimurium; how it was run: as §2
Fusarium solani = test: Antifungal activity against Fusarium solani NRRL 13414 after 72 hrs by broth microdilution assay; format: functional; conditions: NRRL 13414, 72 h; how it was run: as §1
Salmonella typhimurium [10] = test: Mutagenicity in Salmonella typhimurium TA100 at 2.5 mg/ml after 48 hrs by AMES MPF assay in absence of Sprague-Dawley rat liver microsomal S9 fraction relative to baseline; format: toxicity, organism-based; conditions: salmonella enterica subsp. enterica serovar typhimurium; how it was run: as §2
Salmonella typhimurium [11] = test: Mutagenicity in Salmonella typhimurium TA100 at 2.5 mg/ml after 48 hrs by AMES MPF assay in presence of Sprague-Dawley rat liver microsomal S9 fraction relative to baseline; format: toxicity, organism-based; conditions: salmonella enterica subsp. enterica serovar typhimurium; how it was run: as §2
Salmonella typhimurium [12] = test: Mutagenicity in Salmonella typhimurium TA98 at 0.156 mg/ml after 48 hrs by AMES MPF assay in absence of Sprague-Dawley rat liver microsomal S9 fraction relative to baseline; format: toxicity, organism-based; conditions: salmonella enterica subsp. enterica serovar typhimurium; how it was run: as §2
A549 = test: Antiproliferative activity against human A549 cells after 24 hrs by XTT assay; format: functional, cell-based; conditions: A549, 24 h
How it was run: (§4)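 A549 cells in RPMI and NIH/3T3 cells in DMEM, each with fetal calf serum, antibiotics and 7.5% NaHCO₃, at 37 °C, 5% CO₂. Seeded at 20,000 cells/well, 24 h, then compounds added in medium at 500–3.9 doses (final DMSO <0.1%) for 24 h. XTT read after 3 h at 480 nm (ref 680 nm). IC₅₀ by non-linear regression; triplicates; cisplatin control.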

Pichia kudriavzevii = test: Antifungal activity against Candida krusei NRLL Y 7179 after 48 hrs by broth microdilution assay; format: functional; conditions: NRLL Y 7179, 48 h; how it was run: as §3
Nakaseomyces glabratus = test: Antifungal activity against Candida glabrata clinical isolate after 48 hrs by broth microdilution assay; format: functional; how it was run: as §3
Aspergillus flavus = test: Antifungal activity against Aspergillus flavus NRRL 980 after 72 hrs by broth microdilution assay; format: functional; conditions: NRRL 980, 72 h; how it was run: as §1
Salmonella typhimurium [13] = test: Mutagenicity in Salmonella typhimurium TA98 at 2.5 mg/ml after 48 hrs by AMES MPF assay in absence of Sprague-Dawley rat liver microsomal S9 fraction relative to baseline; format: toxicity, organism-based; conditions: salmonella enterica subsp. enterica serovar typhimurium; how it was run: as §2
Candida tropicalis = test: Antifungal activity against Candida tropicalis NRLL Y 12968 after 48 hrs by broth microdilution assay; format: functional; conditions: NRLL Y 12968, 48 h; how it was run: as §3
Aspergillus parasiticus = test: Antifungal activity against Aspergillus parasiticus NRRL 465 after 72 hrs by broth microdilution assay; format: functional; conditions: NRRL 465, 72 h; how it was run: as §1
Salmonella typhimurium [14] = test: Mutagenicity in Salmonella typhimurium TA100 at 5 mg/ml after 48 hrs by AMES MPF assay in presence of Sprague-Dawley rat liver microsomal S9 fraction relative to baseline; format: toxicity, organism-based; conditions: salmonella enterica subsp. enterica serovar typhimurium; how it was run: as §2
Salmonella typhimurium [15] = test: Mutagenicity in Salmonella typhimurium TA98 at 0.3125 mg/ml after 48 hrs by AMES MPF assay in absence of Sprague-Dawley rat liver microsomal S9 fraction relative to baseline; format: toxicity, organism-based; conditions: salmonella enterica subsp. enterica serovar typhimurium; how it was run: as §2
Salmonella typhimurium [16] = test: Mutagenicity in Salmonella typhimurium TA98 at 0.3125 mg/ml after 48 hrs by AMES MPF assay in presence of Sprague-Dawley rat liver microsomal S9 fraction relative to baseline; format: toxicity, organism-based; conditions: salmonella enterica subsp. enterica serovar typhimurium; how it was run: as §2
Salmonella typhimurium [17] = test: Mutagenicity in Salmonella typhimurium TA100 at 0.156 mg/ml after 48 hrs by AMES MPF assay in absence of Sprague-Dawley rat liver microsomal S9 fraction relative to baseline; format: toxicity, organism-based; conditions: salmonella enterica subsp. enterica serovar typhimurium; how it was run: as §2
Salmonella typhimurium [18] = test: Mutagenicity in Salmonella typhimurium TA100 at 0.156 mg/ml after 48 hrs by AMES MPF assay in presence of Sprague-Dawley rat liver microsomal S9 fraction relative to baseline; format: toxicity, organism-based; conditions: salmonella enterica subsp. enterica serovar typhimurium; how it was run: as §2
Salmonella typhimurium [19] = test: Mutagenicity in Salmonella typhimurium TA100 at 1.25 mg/ml after 48 hrs by AMES MPF assay in absence of Sprague-Dawley rat liver microsomal S9 fraction relative to baseline; format: toxicity, organism-based; conditions: salmonella enterica subsp. enterica serovar typhimurium; how it was run: as §2
Candida albicans = test: Antifungal activity against Candida albicans ATCC 90028 after 48 hrs by broth microdilution assay; format: functional; conditions: ATCC 90028, 48 h; how it was run: as §3
Salmonella typhimurium [20] = test: Mutagenicity in Salmonella typhimurium TA98 at 0.156 mg/ml after 48 hrs by AMES MPF assay in presence of Sprague-Dawley rat liver microsomal S9 fraction relative to baseline; format: toxicity, organism-based; conditions: salmonella enterica subsp. enterica serovar typhimurium; how it was run: as §2
[Candida] zeylanoides = Antifungal activity against Candida zeylanoides NRLL Y 1774 after 48 hrs by broth microdilution assay; format: functional; conditions: Dujonia zeylanoides, NRLL Y 1774, 48 h; how it was run: as §3
[21] = Cytotoxicity against mouse NIH/3T3 cells after 24 hrs by XTT assay; format: cell-based; conditions: NIH3T3, 24 h; how it was run: as §4
Salmonella typhimurium [22] = test: Mutagenicity in Salmonella typhimurium TA100 at 5 mg/ml after 48 hrs by AMES MPF assay in absence of Sprague-Dawley rat liver microsomal S9 fraction relative to baseline; format: toxicity, organism-based; conditions: salmonella enterica subsp. enterica serovar typhimurium; how it was run: as §2
Salmonella typhimurium [23] = test: Mutagenicity in Salmonella typhimurium TA98 at 0.625 mg/ml after 48 hrs by AMES MPF assay in presence of Sprague-Dawley rat liver microsomal S9 fraction relative to baseline; format: toxicity, organism-based; conditions: salmonella enterica subsp. enterica serovar typhimurium; how it was run: as §2
Salmonella typhimurium [24] = test: Mutagenicity in Salmonella typhimurium TA98 at 5 mg/ml after 48 hrs by AMES MPF assay in absence of Sprague-Dawley rat liver microsomal S9 fraction relative to baseline; format: toxicity, organism-based; conditions: salmonella enterica subsp. enterica serovar typhimurium; how it was run: as §2
Salmonella typhimurium [25] = test: Mutagenicity in Salmonella typhimurium TA100 at 1.25 mg/ml after 48 hrs by AMES MPF assay in presence of Sprague-Dawley rat liver microsomal S9 fraction relative to baseline; format: toxicity, organism-based; conditions: salmonella enterica subsp. enterica serovar typhimurium; how it was run: as §2

Compound	MIC (Aspergillus niger) [mg/L]	fold change (FC) (Salmonella typhimurium [1])	MIC (Candida parapsilosis) [mg/L]	fold change (FC) (Salmonella typhimurium [2])	fold change (FC) (Salmonella typhimurium [3])	fold change (FC) (Salmonella typhimurium [4])	fold change (FC) (Salmonella typhimurium [5])	fold change (FC) (Salmonella typhimurium [6])	fold change (FC) (Salmonella typhimurium [7])	fold change (FC) (Salmonella typhimurium [8])	fold change (FC) (Salmonella typhimurium [9])	MIC (Fusarium solani) [mg/L]	fold change (FC) (Salmonella typhimurium [10])	fold change (FC) (Salmonella typhimurium [11])	fold change (FC) (Salmonella typhimurium [12])	IC50 (A549) [mg/L]	MIC (Pichia kudriavzevii) [mg/L]	MIC (Nakaseomyces glabratus) [mg/L]	MIC (Aspergillus flavus) [mg/L]	fold change (FC) (Salmonella typhimurium [13])	other results
Cc1ccc(C2=NN(c3nc(-c4ccc(C#N)cc4)cs3)C(c3ccc(F)cc3)C2)s1 (configuration not stated)	250 (≈ 562 µM)	1.16	250 (≈ 562 µM)	0.94	0.86	0.74	1.11	0.74	1.11	0.89	0.44	250 (≈ 562 µM)	0.31	0.55	1.78	322 (≈ 724 µM)	250 (≈ 562 µM)	125 (≈ 281 µM)	125 (≈ 281 µM)	1.56	MIC (Candida tropicalis): 250 mg/L (≈ 562 µM); MIC (Aspergillus parasiticus): 250 mg/L (≈ 562 µM); fold change (FC) (Salmonella typhimurium [14]): 1.01; fold change (FC) (Salmonella typhimurium [15]): 1.56; fold change (FC) (Salmonella typhimurium [16]): 0.18; fold change (FC) (Salmonella typhimurium [17]): 0.8; fold change (FC) (Salmonella typhimurium [18]): 1.01; fold change (FC) (Salmonella typhimurium [19]): 0.31; MIC (Candida albicans): 250 mg/L (≈ 562 µM); fold change (FC) (Salmonella typhimurium [20]): 0.27; MIC ([Candida] zeylanoides): 250 mg/L (≈ 562 µM); IC50 [21]: 250 mg/L (≈ 562 µM); fold change (FC) (Salmonella typhimurium [22]): 0.8; fold change (FC) (Salmonella typhimurium [23]): 1.07; fold change (FC) (Salmonella typhimurium [24]): 1.33; fold change (FC) (Salmonella typhimurium [25]): 0.7
Cc1ccc(C2=NN(c3nc(-c4ccc(S(C)(=O)=O)cc4)cs3)C(c3ccc(F)cc3)C2)s1 (configuration not stated)	250 (≈ 502 µM)	0.81	250 (≈ 502 µM)	0.73	0.93	0.99	0.44	1.04	0.89	1.36	0.95	250 (≈ 502 µM)	0.52	1.26	0.67	> 500	250 (≈ 502 µM)	125 (≈ 251 µM)	125 (≈ 251 µM)	0.67	MIC (Candida tropicalis): 250 mg/L (≈ 502 µM); MIC (Aspergillus parasiticus): 250 mg/L (≈ 502 µM); fold change (FC) (Salmonella typhimurium [14]): 0.93; fold change (FC) (Salmonella typhimurium [15]): 0.22; fold change (FC) (Salmonella typhimurium [16]): 0.27; fold change (FC) (Salmonella typhimurium [17]): 0.78; fold change (FC) (Salmonella typhimurium [18]): 0.73; fold change (FC) (Salmonella typhimurium [19]): 0.52; MIC (Candida albicans): 250 mg/L (≈ 502 µM); fold change (FC) (Salmonella typhimurium [20]): 0.41; MIC ([Candida] zeylanoides): 250 mg/L (≈ 502 µM); IC50 [21]: 374 mg/L (≈ 751 µM); fold change (FC) (Salmonella typhimurium [22]): 1.09; fold change (FC) (Salmonella typhimurium [23]): 1.63; fold change (FC) (Salmonella typhimurium [24]): 0.89; fold change (FC) (Salmonella typhimurium [25]): 0.8
